Results from PMC7490525 (Biochemistry and Biophysics Reports, 2020).
Like-named read-outs stand apart in the source and are kept apart here. Marks after values point to notes of the source that are not given here.

Legend:
Caco-2 cells [1] = assay: Uptake of BSP from the apical membrane of Caco-2 cells; type: in vitro ADME, human
In short: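 Confluent Caco-2 cells (passage 54–70, 2 weeks on collagen) preincubated 20 min, then exposed to BSP in Hanks' buffer with glucose plus MES or HEPES. Conditions: 5 μM for 5 min at 37 °C pH 6.0 (control); pH 5.0/7.4/8.5; 4 °C; or Na+-free (KCl or choline chloride). Time course ran to 60 min; varied concentrations were fitted to carrier-mediated plus diffusion terms. Cell extracts normalised to protein; n=3–8.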

[2] = test system: organic anion transporting polypeptides (OATPs); assay: Effect of coincubated or pretreated compounds on BSP uptake by Caco-2 cells; type: cell-based, human; details: 37 °C, 5 min; for Decrease of BSP uptake on coincubation: 5 μM BSP with 100 μM compound, Caco-2 cells; for Ki: read-out: Inhibition constant (Ki) for BSP uptake, Dixon plot, competitive, 2, 5 or 10 μM BSP, PFCA 25, 50 or 100 μM, pH 6.0
Caco-2 cells [3] = type: in vitro ADME, human; details: 1 μM PFCA, pH 6.0, 37 °C, 5 min
Caco-2 cells [4] = details: cited from earlier work
[5] = test system: organic anion transporting polypeptides (OATPs); details: Caco-2 cells; cited from earlier work
Caco-2 cells [6] = details: cited from earlier work; remark: listed apart in the source
[7] = 5 μM BSP, 37 °C, pH 6.0, up to 60 min
[8] = Caco-2 cells, 37 °C, pH 6.0, 5 min, BSP 0.5–100 μM
[9] = coincubation of 5 μM BSP with 100 μM compound

O=C1OC(c2ccc(O)c(S(=O)(=O)O)c2)(c2ccc(O)c(S(=O)(=O)O)c2)c2c(Br)c(Br)c(Br)c(Br)c21 [BSP, sulfobromophthalein]
Relative uptake rate (% of control) (Caco-2 cells [1]; 5 μM BSP, 4 °C and pH 6.0, 5 min, control 37 °C and pH 6.0): 49.9 ± 3.1 ^d % of control
Relative uptake rate (% of control) (Caco-2 cells [1]; 5 μM BSP, 37 °C and pH 5.0, 5 min, control 37 °C and pH 6.0): 101.7 ± 5.1 % of control
Relative uptake rate (% of control) (Caco-2 cells [1]; 5 μM BSP, 37 °C and pH 7.4, 5 min, control 37 °C and pH 6.0): 105.2 ± 5.3 % of control
Relative uptake rate (% of control) (Caco-2 cells [1]; 5 μM BSP, 37 °C and pH 8.5, 5 min, control 37 °C and pH 6.0): 101.6 ± 1.3 % of control
Relative uptake rate (% of control) (Caco-2 cells [1]; 5 μM BSP, 37 °C, 5 min, Na+-free medium (NaCl replaced with KCl)): 95.0 ± 7.4 % of control
Relative uptake rate (% of control) (Caco-2 cells [1]; 5 μM BSP, 37 °C, 5 min, Na+-free medium (NaCl replaced with choline chloride)): 81.0 ± 4.0 % of control
Time at which BSP uptake plateaued (Caco-2 cells [1]; [7]): about 15 min
Time until which BSP uptake increased linearly (Caco-2 cells [1]; [7]): 10 min
Reduction of BSP uptake at low temperature (Caco-2 cells [1]; 4 °C, pH 6.0, versus 37 °C): 50%
Contribution of carrier-mediated uptake to BSP uptake (Caco-2 cells [1]; Caco-2 cells): approximately 70%
Contribution of uptake via simple diffusion to BSP uptake (Caco-2 cells [1]; Caco-2 cells): ~30%
Vmax of BSP uptake (Caco-2 cells [1]; [8]): 1.15 ± 0.07 nmol (mg protein)^−1 (5 min)^−1
kd (coefficient of passive diffusion) of BSP uptake (Caco-2 cells [1]; [8]): 38.2 ± 0.53 μL (mg protein)^−1 (5 min)^−1
Km (Caco-2 cells [1]; read-out: Km of BSP uptake, Caco-2 cells, 37 °C, pH 6.0, 5 min, BSP 0.5–100 μM): 13.9 ± 1.3 µM

O=[N+]([O-])c1ccc(O)c([N+](=O)[O-])c1 [DNP, 2,4-dinitrophenol]
Relative uptake rate of BSP (% of control) ([2]; cells treated with 1 mM DNP for 20 min, then 5 μM BSP): 105.9 ± 10.0 % of control

COc1ccc(Cl)cc1C(=O)NCCc1ccc(S(=O)(=O)NC(=O)NC2CCCCC2)cc1 [Glibenclamide, glibenclamide]
Decrease of BSP uptake on coincubation [2]: 48%
Relative uptake rate of BSP (% of control) [2, 9]: 52.2 ± 3.5 ^d % of control

[N-]=[N+]=[N-].[Na+] [NaN3, sodium azide]
Relative uptake rate of BSP (% of control) ([2]; cells treated with 10 mM NaN3 for 20 min, then 5 μM BSP): 106.4 ± 6.8 % of control

O=C(O)C(F)(F)C(F)(F)C(F)(F)C(F)(F)C(F)(F)C(F)(F)C(F)(F)C(F)(F)C(F)(F)F [PFDA, perfluorodecanoic acid]
Decrease of BSP uptake on coincubation [2]: 27–55%
Ki [2]: 43.2 ± 0.3 µM

O=C(O)C(F)(F)C(F)(F)C(F)(F)C(F)(F)C(F)(F)C(F)(F)F [PFHpA, perfluoroheptanoic acid]
Decrease of BSP uptake on coincubation [2]: 27–55%

O=C(O)C(F)(F)C(F)(F)C(F)(F)C(F)(F)C(F)(F)F [PFHxA, Perfluorohexanoic acid]
Uptake of PFCA by Caco-2 cells (rank among C6–C12) (Caco-2 cells [3]): the lowest

O=C(O)C(F)(F)C(F)(F)C(F)(F)C(F)(F)C(F)(F)C(F)(F)C(F)(F)C(F)(F)F [PFNA, perfluorononanoic acid]
Decrease of BSP uptake on coincubation [2]: 27–55%
Ki [2]: 35.3 ± 0.1 µM
Uptake of PFCA by Caco-2 cells (rank among C6–C12) (Caco-2 cells [3]): the highest

O=C(O)C(F)(F)C(F)(F)C(F)(F)C(F)(F)C(F)(F)C(F)(F)C(F)(F)F [PFOA, Perfluorooctanoic acid]
Vmax of PFOA uptake (Caco-2 cells [4]; PFOA 1–500 μM): 457 pmol/mg protein/min
Km (Caco-2 cells [4]; read-out: Km of PFOA uptake, PFOA 1–500 μM): 8.3 µM
Decrease of BSP uptake on coincubation [2]: 27–55%
Ki [2]: 62.2 ± 1.3 µM
Uptake of PFCA by Caco-2 cells (rank among C6–C12) (Caco-2 cells [3]): third highest

O=S(=O)(O)C(F)(F)C(F)(F)C(F)(F)C(F)(F)C(F)(F)C(F)(F)C(F)(F)C(F)(F)F [PFOS, perfluorooctane sulfonate]
Decrease of BSP uptake on coincubation [2]: 54%
Relative uptake rate of BSP (% of control) [2, 9]: 46.1 ± 4.5 ^d % of control

O=C(O)C(F)(F)C(F)(F)C(F)(F)C(F)(F)C(F)(F)C(F)(F)C(F)(F)C(F)(F)C(F)(F)C(F)(F)F [PFUnDA, perfluoroundecanoic acid]
Decrease of BSP uptake on coincubation [2]: 27–55%

C[C@]12CC[C@@H]3c4ccc(OS(=O)(=O)O)cc4CC[C@H]3[C@@H]1CCC2=O [estrone-3-sulfate]
Decrease of BSP uptake on coincubation [5]: 39%
Km (Caco-2 cells [6]; read-out: Km of estrone-3-sulfate, ref Gram et al. [27]): 23 µM
Km (Caco-2 cells [6]; read-out: Km of estrone-3-sulfate, ref Kis et al. [26]): 6 µM
Km (Caco-2 cells [6]; read-out: Km of estrone-3-sulfate, ref Sai et al. [4]): 1.8 µM

CO[C@H]1/C=C/O[C@@]2(C)Oc3c(C)c(O)c4c(O)c(cc(O)c4c3C2=O)NC(=O)/C(C)=C\C=C\[C@H](C)[C@H](O)[C@@H](C)[C@@H](O)[C@@H](C)[C@H](OC(C)=O)[C@@H]1C [rifamycin SV]
Decrease of BSP uptake on coincubation [5]: 40%
